Test results published in PubChem BioAssay AID504768 (Southern Research Specialized Biocontainment Screening …, 2011).
Calls of active or inactive are those of the source.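 Rule for the calls: active = phage lysis blocked by at least 50% at any tested concentration; inactive = the rest.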

Experiment: protection of E. coli UTI89 from K1F – UTI89 strain, C7 control, set 4, capsule biogenesis inhibitor project, confirmation (AID 504768)
Conditions: OD600, at 300 µM (top of the series); inhibition of phage lysis: at the top concentration
Procedure, shortened: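 Test system: E. coli UTI89 (K1) and kpsM mutant bacterial cultures; dosing: DMSO at 1% final; schedule: 1.25 h compound pre-incubation at 37 °C shaking, lysis read 3 h post-phage; detection: OD600 absorbance; control set: kpsM mutant resisting phage; repeats: four replicate wells per compound concentration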

Inhibition of phage lysis, inactive:
O=C(Nc1nc2c(Cl)cc(Cl)cc2s1)c1ccccn1 0%
O=C(Nc1nc2c(F)cc(F)cc2s1)c1cccnc1 0%
O=C(Nc1nc2ccc(F)cc2s1)c1ccccn1 0%
O=C(Nc1nc2ccccc2s1)c1cccnc1 0%
O=C(Nc1nc2c(F)cc(F)cc2s1)c1ccncc1 0%
O=C(Nc1nc2c(F)cccc2s1)c1ccccn1 0%
Cc1cc(C)c2nc(NC(=O)c3ccccn3)sc2c1 0%
O=C(Nc1nc2ccccc2s1)c1ccncc1 0%
O=C(Nc1nc2c(F)cc(F)cc2s1)c1ccccc1 0%
